Source: the EternaBench riboswitch data

Test system: MS2 coat protein
Test: apparent Kd, MS2 coat protein; higher = weaker binding; RNA-MaP array; tryptophan 2.4 mM where present
Summary of the method: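 Designs were transcribed by stalled E. coli RNA polymerase on Illumina sequencing-chip clusters. They were titrated with SNAP-549-labelled MS2 coat protein from 0.7 or 1.5 nM, doubling to 3 µM, without and then with constant ligand. Buffer: 100 mM Tris-HCl pH 7.5, 80 mM KCl, 4 mM MgCl2, BSA, DTT, yeast tRNA, Tween-20. Green signal was normalised to red-channel RNA signal and control-cluster median Fmax. Apparent Kd is the median of filtered per-cluster binding-curve fits.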

[1] = designed as: OFF switch for tryptophan, no ligand
[2] = ligand present: tryptophan, designed as: OFF switch for tryptophan
[3] = designed as: ON switch for tryptophan, no ligand
[4] = ligand present: tryptophan, designed as: ON switch for tryptophan

Sequence | apparent Kd [1] [nM] | apparent Kd [2] [nM] | apparent Kd [3] [nM] | apparent Kd [4] [nM]
AAAGAUCGGAAACGAUCGGCGGCUUGGGCGCGAGGACCGGUACGGCCGCCACUCGGGAAACAUGAGGAUCACCCAUGUUGCUAGC | 13.7 | 15.2 | – | –
ACAUGAGGAUCACCCAUGUGAAGCAGGGUACGAGGACCGGUACGGCCGCCACUCGAGCAUUAUACCGAGUGAAUGGCAACGAUGU | 15.7 | 17 | – | –
AGCACUGUGACGGCCGCCACUACAUAUAGGGUGGUCAGGUUCAUAAUACAUGAGGAUCACCCAUGUAGGACCGGGUCUCAGUGCA | 12.5 | 14.4 | – | –
GUCCUAAGGUCGGCCGCCACUGUAGAGUGUGAGCCAUCACAUGAGGAUCACCCAUGUUGUUGCUAUAGGACCGGGAUUGUAGGAC | 12 | 16.4 | – | –
AGCCGCGUUCUUUCUUUCUUUCUAGCGGCACGAGGACCGGUACGGCCGCCACUCGCCCACAUGAGGAUCACCCAUGUAGUGGGUG | 18.8 | 80.6 | – | –
CGAUAUGGGACGGCCGCCACUAUUAUGUAACAAAAUAAACAUGAGGAUCACCCAUGUACAUGGGAUAGGACCGGGUCCUAUAACG | – | – | 32.4 | 19.9
GUAUUAACAAAAGUUGAUACAGUGGGUGAACGAGGACCGGUACGGCCGCCACUCGGACAUGAGGAUCACCCAUGUCCAUGUGAAA | 17.2 | 27.2 | – | –
UCUUUUUUCUUUUCUUCUUUCGGUUCUUUUCGAGGACCGGUACGGCCGCCACUCGAAACAUGAGGAUCACCCAUGUUUUGGUUUU | 11.9 | 17.5 | – | –
GGAUUACGAAAGUAGUCCAUCAAGUUCGAGCGAGGACCGGUACGGCCGCCACUCGAACAUGAGGAUCACCCAUGUAGCGAAAGCU | – | – | 284 | 255
AGACUUCGCAUAGGAAAACUAUGUGAAGUCCGAGGACCGGUACGGCCGCCACUCGUCCUCAACAUGAGGAUCACCCAUGUAAUAA | 21.5 | 27.3 | – | –
AACAUGAGGAUCACCCAUGUGUCCUCGAAACGAGGACCGGUACGGCCGCCACUCGAAAGGUGUUGACGAAAAGUCAGCACCAAAA | 302 | 930 | – | –
UCCUGCAGAGCGGCCGCCACUGUGUUGCGUGAGGAUGACCCAACAUGAGGAUCACCCAUGUUGUUUAGGACCGGGCUUGCCUCGA | 13.4 | 12.3 | – | –
UAAACUACACAUGAGGAUCACCCAUGUGGCCGAGGACCGGUACGGCCGCCACUCGUGUGUUAAUAAAAGAACCGCAAAGUUCUUU | – | – | 277 | 75.9
CGAGUAAGAACAAUCGAAUAACGGUUUUCGCGAGGACCGGUACGGCCGCCACUCGUGUGAUAUAACACAUGAGGAUCACCCAUGU | – | – | 26.3 | 24.4
AUAAUAAUACAUGAGGAUCACCCAUGUAUGCGAGGACCGGUACGGCCGCCACUCGACCUCAUGCAUACAUGAGGAUCACCCAUGU | – | – | 32.5 | 62
GACCCAUGAGUUGCAAAAGCUCAUGGGUCGCGAGGACCGGUACGGCCGCCACUCGGCUGUACAUGAGGAUCACCCAUGUCAGGGU | – | – | 371 | 529
UGAUACCAGUCGGCCGCCACUAUGCUAGAUACUAGCAAUAAAGGGCGACAUGAGGAUCACCCAUGUAGGACCGGGACUGGUAUCU | 11.2 | 14.8 | – | –
AUAUAUACAUGAGGAUCACCCAUGUUAUUUCGAGGACCGGUACGGCCGCCACUCGAUAGAGUAGAAGUAACAUGUGUUAGUUGAU | – | – | 22.3 | 47
AACAUGAGGAUCACCCAUGUCCUCGUGUUCCGAGGACCGGUACGGCCGCCACUCGGUCCUCGCGAGGAUGGUCAAAGACUAUCCA | – | – | 97.4 | 170
CUGCUACAUACGGCCGCCACUUUAAACAUGAGGAUCACCCAUGUACGGAAGGGUGGUAAAUGUUAAAGGACCGGGUAUGUAGCAA | 176 | 45.1 | – | –
UAAACUACACAUGAGGAUCACCCAUGUGGCCGAGGACCGGUACGGCCGCCACUCGUGUGUUAAUAAAAGAACUGCAAAGUUCCUU | – | – | 295 | 86.1
AGAAUAUAGUCGGCCGCCACUCUUCAUACAUGAGGAUCACCCAUGUUUAAUUCUUGGAUAUUCUUGAGGACCGGGACAUAGGCAU | – | – | 18.4 | 16.8
GGGUGGUAGGCGGCCGCCACUGAUUUUUAUUUAUAGAUGACAUGAGGAUCACCCAUGUAGAUAUGCAGGACCGGGCCUGUUGUUU | – | – | 19.3 | 17.8
